Assay results as given in ChEMBL document CHEMBL3259792 (Eur J Med Chem, 2014).

Legend:
[1] = system: Human immunodeficiency virus 1; test: Antiviral activity against HIV1 harboring reverse transcriptase Y181C mutant infected in human MT4 cells assessed as inhibition of virus-induced cell death measured after 5 days of infection by MTT method; type: functional, organism-based; conditions: Human immunodeficiency virus 1, MT4, 120 h
How it was run: (§1)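 MT-4 cells infected with the named NNRTI-resistant HIV-1 RT mutant strain, in the presence of a range of compound concentrations. Viable cells counted at day 5 post-infection by tetrazolium (MTT) colorimetry. […] Mean of 2–3 independent experiments, each in triplicate.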

[2] = system: Human immunodeficiency virus 1; test: Antiviral activity against HIV1 harboring reverse transcriptase Y188L mutant infected in human MT4 cells assessed as inhibition of virus-induced cell death measured after 5 days of infection by MTT method; type: functional, organism-based; conditions: Human immunodeficiency virus 1, MT4, 120 h; how it was run: as §1
[3] = system: Human immunodeficiency virus 2; test: Antiviral activity against HIV-2 ROD infected in human CEM cells assessed as protection of cells monitored by giant cell formation by microscopy; type: functional, organism-based; conditions: Human immunodeficiency virus 2, ISOLATE ROD, CCRF-CEM
How it was run: (§2)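 Human CEM cultures (~3 × 10⁵ cells/mL) infected with ~100 CCID₅₀ per mL of HIV-1 IIIB or HIV-2 ROD, seeded with serial compound dilutions. Incubated 4 days at 37 °C; syncytium (giant cell) formation scored by microscopy. EC₅₀ = concentration protecting cells from viral cytopathicity by 50%. Means of two to three independent experiments, each in triplicate.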

[4] = system: Human immunodeficiency virus 1; test: Antiviral activity against HIV1 harboring reverse transcriptase K103N mutant infected in human MT4 cells assessed as inhibition of virus-induced cell death measured after 5 days of infection by MTT method; type: functional, organism-based; conditions: Human immunodeficiency virus 1, MT4, 120 h; how it was run: as §1
[5] = Cytotoxicity against human MT4 cells assessed as cell viability by MTT assay; type: cell-based
How it was run: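 Mock-infected MT-4 cells exposed to a range of compound concentrations. Viable cells measured by MTT colorimetry at day 5. CC₅₀ = concentration causing 50% death of non-infected cells. Means of two to three independent experiments, each in triplicate.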

[6] = system: Human immunodeficiency virus 1; test: Antiviral activity against HIV1 harboring reverse transcriptase K103N/Y181C double mutant infected in human MT4 cells assessed as inhibition of virus-induced cell death measured after 5 days of infection by MTT method; type: functional, organism-based; conditions: Human immunodeficiency virus 1, MT4, 120 h; how it was run: as §1
[7] = system: Human immunodeficiency virus 1; test: Antiviral activity against HIV1 harboring reverse transcriptase […] mutant infected in human MT4 cells assessed as inhibition of virus-induced cell death measured after 5 days of infection by MTT method; type: functional, organism-based; conditions: Human immunodeficiency virus 1, MT4, 120 h; how it was run: as §1
[8] = system: Human immunodeficiency virus 1; test: Antiviral activity against HIV1 NL4.3 infected in human MT4 cells assessed as inhibition of virus-induced cell death measured after 5 days of infection by MTT method; type: functional, organism-based; conditions: Human immunodeficiency virus 1, NL4.3, MT4, 120 h
How it was run: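 Lymphoid MT-4 cells (NIH AIDS Reagent Program) infected with HIV-1 NL4-3 in the presence of varying compound concentrations. On day 5 post-infection, viable cells were counted by MTT tetrazolium colorimetry. EC₅₀ = concentration inhibiting virus-induced cell death by 50%. Means of two to three independent experiments, each in triplicate.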

[9] = system: Human immunodeficiency virus 1; test: Ratio of EC50 for HIV1 harboring reverse transcriptase K103N mutant to EC50 for wild type HIV1 NL4.3; type: functional
How it was run: (§3)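 Fold change is the EC50 against the named mutant strain divided by the EC50 against wild-type HIV-1 NL4-3. […] Means of 2–3 independent experiments in triplicate.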

[10] = Selectivity index, ratio of CC50 for human MT4 cells to EC50 for HIV1 NL4.3 infected in human MT4 cells; type: toxicity, cell-based; conditions: read-out: Ratio CC50/EC50
How it was run: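 Ratio CC₅₀/EC₅₀. CC₅₀ is from mock-infected MT-4 cells and EC₅₀ from HIV-1 NL4-3-infected MT-4 cells, both read by MTT at day 5 post-infection.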

[11] = system: Human immunodeficiency virus 1; test: Ratio of EC50 for HIV1 harboring reverse transcriptase Y188L mutant to EC50 for wild type HIV1 NL4.3; type: functional; how it was run: as §3
[12] = system: Human immunodeficiency virus 1; test: Ratio of EC50 for HIV1 harboring reverse transcriptase Y181C mutant to EC50 for wild type HIV1 NL4.3; type: functional; how it was run: as §3
[13] = system: Human immunodeficiency virus 1; test: Ratio of EC50 for HIV1 harboring reverse transcriptase K103N/Y181C double mutant to EC50 for wild type HIV1 NL4.3; type: functional; how it was run: as §3
[14] = target: T1, Human immunodeficiency virus type 1 reverse transcriptase (Human immunodeficiency virus 1, UniProt Q72547); test: Inhibition of HIV1 wild-type reverse transcriptase using [3H]dTTP by scintillation counting
[15] = target: Human immunodeficiency virus type 1 reverse transcriptase (Human immunodeficiency virus 1, UniProt Q72547, K103N); test: Inhibition of HIV1 wild-type reverse transcriptase K103N mutant using [3H]dTTP by scintillation counting
[16] = target: T1, Human immunodeficiency virus type 1 reverse transcriptase; test: Inhibition of HIV1 wild-type reverse transcriptase Y181I/Y181C mutant using [3H]dTTP by scintillation counting
[17] = target: Human immunodeficiency virus type 1 reverse transcriptase (Human immunodeficiency virus 1, UniProt Q72547, L100I); test: Inhibition of HIV1 wild-type reverse transcriptase L100I mutant using [3H]dTTP by scintillation counting
How it was run: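 RNA-dependent DNA polymerase activity of recombinant RT (2–4 nM) on poly(rA)/oligo(dT) 10:1 with [3H]dTTP (1 Ci/mmol). Incubation at 37 °C. Acid-insoluble radioactivity collected on GF/C filters after 5% cold TCA, counted by scintillation.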

[18] = system: Human immunodeficiency virus 1; test: Antiviral activity against HIV1 3B infected in human CEM cells assessed as protection of cells monitored by giant cell formation by microscopy; type: functional, organism-based; conditions: Human immunodeficiency virus 1, 3B, CCRF-CEM; how it was run: as §2
[19] = system: Human immunodeficiency virus 1; test: Ratio of EC50 for HIV1 harboring reverse transcriptase […] mutant to EC50 for wild type HIV1 NL4.3; type: functional; how it was run: as §3

## Cc1ccnc2c1NC(=O)c1cccnc1N2C1CC1 [NEVIRAPINE]
[1]
  EC50: > 3760 nM
[2]
  EC50: > 3760 nM
[3]
  EC50: > 10000 nM
[4]
  EC50: > 3760 nM
[5]
  CC50: > 18800 nM
[6]
  EC50: > 3760 nM
[7]
  EC50: 60 nM
[8]
  EC50: 112 nM

## Cc1cn([C@H]2C[C@H](N=[N+]=[N-])[C@@H](CO)O2)c(=O)[nH]c1=O [ZIDOVUDINE]
[1]
  EC50: 6 nM
[2]
  EC50: 33 nM
[4]
  EC50: 16 nM
[9]
  Ratio EC50: 4.3
[5]
  CC50: > 30600 nM
[10]
  selectivity ratio: > 8270
[11]
  Ratio EC50: 8.9
[6]
  EC50: 16 nM
[8]
  EC50: 3.7 nM
[12]
  Ratio EC50: 1.6

## Cc1cc(C)cc(S(=O)(=O)c2c(C(=O)NCc3ccc(N(C)C)cc3)[nH]c3ccc(Cl)cc23)c1
[1]
  EC50: 1030 nM
[2]
  EC50: > 40300 nM
[4]
  EC50: 322 nM
[9]
  Ratio EC50: 27
[5]
  CC50: 40700 nM
[10]
  selectivity ratio: 3360
[11]
  Ratio EC50: >3332
[6]
  EC50: > 40300 nM
[13]
  Ratio EC50: >3332
[8]
  EC50: 12.1 nM
[12]
  Ratio EC50: 85

## O=C1Nc2ccc(Cl)cc2[C@@](C#CC2CC2)(C(F)(F)F)O1 [EFAVIRENZ]
[1]
  EC50: 160 nM
[2]
  EC50: 760 nM
[3]
  EC50: > 10000 nM
[4]
  EC50: 130 nM
[5]
  CC50: > 15800 nM
[6]
  EC50: > 317 nM
[7]
  EC50: 22 nM
[8]
  EC50: 15.9 nM

## Cc1ccc(CNC(=O)c2[nH]c3ccc(Cl)cc3c2S(=O)(=O)c2cc(C)cc(C)c2)cc1
[1]
  EC50: 215 nM
[2]
  EC50: > 21200 nM
[4]
  EC50: 385 nM
[9]
  Ratio EC50: 183
[5]
  CC50: 21200 nM
[14]
  IC50: 50 nM
[10]
  selectivity ratio: 10100
[11]
  Ratio EC50: >10105
[6]
  EC50: > 21200 nM
[13]
  Ratio EC50: >10105
[8]
  EC50: 2.1 nM
[15]
  IC50: > 20000 nM
[16]
  IC50: > 20000 nM
[12]
  Ratio EC50: 103

## Cc1cc(C)cc(S(=O)(=O)c2c(C(=O)NCCc3ccccc3C)[nH]c3ccc(Cl)cc23)c1
[3]
  EC50: > 10000 nM
[4]
  EC50: 100 nM
[9]
  Ratio EC50: 16
[5]
  CC50: > 52000 nM
[14]
  IC50: 288 nM
[10]
  selectivity ratio: > 8380
[17]
  IC50: 200 nM
[18]
  EC50: 9.1 nM
[6]
  EC50: > 51900 nM
[7]
  EC50: 20 nM
[13]
  Ratio EC50: >8383
[19]
  Ratio EC50: 3.2
[15]
  IC50: 12400 nM
[16]
  IC50: > 20000 nM

## Cc1ccc(CCNC(=O)c2[nH]c3ccc(Cl)cc3c2S(=O)(=O)c2cc(C)cc(C)c2)cc1
[1]
  EC50: 1800 nM
[3]
  EC50: > 50000 nM
[4]
  EC50: > 50000 nM
[9]
  Ratio EC50: 2183
[5]
  CC50: > 52000 nM
[14]
  IC50: 2000 nM
[10]
  selectivity ratio: > 2270
[17]
  IC50: 16200 nM
[18]
  EC50: 33 nM
[6]
  EC50: > 51900 nM
[13]
  Ratio EC50: >2268
[8]
  EC50: 22.9 nM
[15]
  IC50: > 20000 nM
[16]
  IC50: > 20000 nM
[12]
  Ratio EC50: 79

## COc1ccc(CNC(=O)c2[nH]c3ccc(Cl)cc3c2S(=O)(=O)c2cc(C)cc(C)c2)cc1
[1]
  EC50: 21 nM
[2]
  EC50: > 39200 nM
[4]
  EC50: 21 nM
[9]
  Ratio EC50: 100
[5]
  CC50: 39900 nM
[14]
  IC50: 3.7 nM
[10]
  selectivity ratio: 190000
[11]
  Ratio EC50: >186557
[6]
  EC50: > 39200 nM
[13]
  Ratio EC50: >186557
[8]
  EC50: 0.21 nM
[15]
  IC50: > 20000 nM
[16]
  IC50: > 20000 nM
[12]
  Ratio EC50: 100

## Cc1cc(C)cc(S(=O)(=O)c2c(C(=O)NCc3ccc(Cl)cc3)[nH]c3ccc(Cl)cc23)c1
[1]
  EC50: 451 nM
[2]
  EC50: > 51300 nM
[4]
  EC50: 103 nM
[9]
  Ratio EC50: 13
[5]
  CC50: > 51300 nM
[14]
  IC50: 57 nM
[10]
  selectivity ratio: > 6260
[11]
  Ratio EC50: >6255
[6]
  EC50: > 51300 nM
[13]
  Ratio EC50: >6255
[8]
  EC50: 8.2 nM
[15]
  IC50: 7500 nM
[16]
  IC50: > 20000 nM
[12]
  Ratio EC50: 55

## Cc1cc(C)cc(S(=O)(=O)c2c(C(=O)NCc3ccc([N+](=O)[O-])cc3)[nH]c3ccc(Cl)cc23)c1
[1]
  EC50: 70 nM
[2]
  EC50: > 50200 nM
[4]
  EC50: 120 nM
[9]
  Ratio EC50: 60
[5]
  CC50: > 50200 nM
[14]
  IC50: 50 nM
[10]
  selectivity ratio: > 25100
[11]
  Ratio EC50: >25103
[6]
  EC50: > 50200 nM
[13]
  Ratio EC50: >25103
[8]
  EC50: 2 nM
[15]
  IC50: 218 nM
[16]
  IC50: > 20000 nM
[12]
  Ratio EC50: 35

## Cc1cc(C)cc(S(=O)(=O)c2c(C(=O)NCC(C)c3ccccc3)[nH]c3ccc(Cl)cc23)c1 (racemic)
[1]
  EC50: 291 nM
[2]
  EC50: > 19900 nM
[4]
  EC50: 29 nM
[9]
  Ratio EC50: 138
[5]
  CC50: 19900 nM
[10]
  selectivity ratio: 94900
[11]
  Ratio EC50: >94938
[6]
  EC50: > 19900 nM
[13]
  Ratio EC50: >94938
[8]
  EC50: 0.21 nM
[12]
  Ratio EC50: 1386
